The values below come from ChEMBL document CHEMBL1159071, “Discovery of 4-(5-methyloxazolo[4,5-b]pyridin-2-yl)-1,4-diazabicyclo[3.2.2]nonane (CP-810,123), a novel alpha 7 nicotinic acetylcholine receptor agonist for the treatment of cognitive disorders in schizophrenia: synthesis, SAR development, and in vivo efficacy in cognition models” (J Med Chem, 2010).

The source made the active and inactive calls. The rule behind the calls is not given here.

Data set [1] deals with T1, 5-hydroxytryptamine receptor 3A (Homo sapiens, UniProt P46098).
T1 sequence (P46098 whole entry): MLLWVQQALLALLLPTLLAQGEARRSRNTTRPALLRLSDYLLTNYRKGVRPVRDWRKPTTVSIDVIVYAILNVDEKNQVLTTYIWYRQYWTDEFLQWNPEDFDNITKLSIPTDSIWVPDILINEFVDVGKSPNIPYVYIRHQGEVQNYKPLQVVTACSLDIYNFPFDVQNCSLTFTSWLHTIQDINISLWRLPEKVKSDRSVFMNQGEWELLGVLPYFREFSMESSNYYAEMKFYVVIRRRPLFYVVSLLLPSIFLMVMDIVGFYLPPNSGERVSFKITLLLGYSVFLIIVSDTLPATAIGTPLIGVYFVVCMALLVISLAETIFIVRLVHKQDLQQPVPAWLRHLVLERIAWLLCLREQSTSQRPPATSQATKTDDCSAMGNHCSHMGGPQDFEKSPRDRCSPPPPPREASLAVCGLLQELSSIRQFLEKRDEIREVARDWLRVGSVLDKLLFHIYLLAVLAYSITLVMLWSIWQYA
As to the kind of experiment: […] at human 5HT3 receptor expressed in human skin epithelial cells assessed as stimulation of calcium flux by FLIPR assay. Format: functional, cell-based, Epithelial cell. The method, boiled down:
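Human 5-HT3A stably in human skin epithelial cells, plated 15 000 cells/well 2 days ahead; loaded 1 h at 37 °C with Fluo-4 (8 μM final), washed into HBSS with 20 mM Tris-HEPES, 1 μM atropine, 4 mM Ca2+, pH 7.4. Compound added 2 min, then 5-HT challenge (250 nM final) 2 min; FLIPR calcium read.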
Background: Calcium flux is commonly read through the fluorescence of an indicator in the cells.

In data set [2] the test system is CHO. Kind of data set: Toxicity in CHO cells assessed as induction of DNA fragments by in vitro micronucleus assay. Format: cell-based, Cricetulus griseus. The note with it: chinese hamster.
Data set [3] relates to Plasma. As to the kind of experiment: Fraction unbound in rat plasma. Format: ADME, cell-free.
The nature of data set [4]: Oral bioavailability in rat. Format: ADME, organism-based. The conditions noted are these: in vivo.
In data set [5] the target is Neuronal acetylcholine receptor subunit alpha-7 (Rattus norvegicus) (UniProt Q05941). Kind of data set: Ex vivo receptor binding at alpha7 nicotinic acetylcholine receptor in rat hippocampal brain after 30 mins by [125I]alpha-bungarotoxin binding assay. It counts as tissue-based. The conditions noted are these: Hippocampus. The method, boiled down:
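Rats dosed sc with compound or vehicle, 3 per dose group; hippocampus taken 30 min later and homogenized in HEPES buffer pH 7.5. Homogenate incubated 2 h at 37 °C with 0.4 nM [125I]α-bungarotoxin. Nonspecific binding with 1 μM methyllycaconitine; filtration onto GF/B. Occupancy-versus-dose ED50 derived.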

Data set [6] deals with Neuronal acetylcholine receptor; alpha3/beta4 (Homo sapiens, UniProt P30926+P32297). As to the kind of experiment: Displacement of [3H]epibatidine from alpha3beta4 nAChR expressed in IMR32 cells. It counts as cell-based, IMR-32. The method, boiled down:
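Alpha3β4 binding in IMR32 cells with [3H]epibatidine radioligand. Six-point concentration-response curve run in triplicate and averaged.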
For orientation: Displacement assays read how much labelled ligand stays bound in the presence of the test substance.

A short description of data set [7]: Lipophilicity, log D at pH 7.4. The note with it: buffer. Format: physicochemical.
The test system of data set [8] is Rattus norvegicus. Kind of data set: Cognitive enhancement in Sprague-Dawley rat assessed as improvement of scopolamine-impaired performance at 1 mg/kg, sc administered 30 mins before scopolamine challenge by novel object recognition assay. Format: functional, organism-based. Details: dose 1 mg/kg. The method, boiled down:
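Rats habituated to the arena 3 min on day 1. Next day, 10-15 per group dosed sc with vehicle or compound, then 30 min later vehicle or (-)-scopolamine 0.2 mg/kg sc. After 30 min more, two identical objects shown 3 min; 2.5 h later one novel and one familiar object for 3 min. Exploration time per object, mean ± SEM.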

Data set [9] is described as follows: Aqueous solubility of the compound. Format: physicochemical. The note with it: buffer.
Data set [10] in a line: Half life in human liver microsomes. Format: ADME, Microsome. The method, boiled down:
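Stability in human liver microsomes.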
A general note: Microsomes from liver hold many membrane-bound enzymes, among them those of drug oxidation.

For data set [11], the target named is T2, Muscarinic acetylcholine receptor M1 (Homo sapiens, UniProt P11229).
T2 sequence (P11229 whole entry): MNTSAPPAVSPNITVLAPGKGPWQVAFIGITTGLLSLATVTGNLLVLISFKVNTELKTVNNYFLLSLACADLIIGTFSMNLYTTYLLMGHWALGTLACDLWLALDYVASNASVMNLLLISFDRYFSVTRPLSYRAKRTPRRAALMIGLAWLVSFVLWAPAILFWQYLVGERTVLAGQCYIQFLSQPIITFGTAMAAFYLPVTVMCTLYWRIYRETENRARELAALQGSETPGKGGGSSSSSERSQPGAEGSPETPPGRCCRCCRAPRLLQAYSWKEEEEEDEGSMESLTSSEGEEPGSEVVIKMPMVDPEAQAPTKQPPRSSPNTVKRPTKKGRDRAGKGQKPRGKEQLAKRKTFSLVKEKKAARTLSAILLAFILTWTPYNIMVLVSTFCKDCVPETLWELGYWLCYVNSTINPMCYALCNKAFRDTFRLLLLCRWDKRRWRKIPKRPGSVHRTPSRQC
Kind of data set: Inhibition of muscarinic M1 receptor.

The target of data set [12] is T3, 5-hydroxytryptamine receptor 3A (Mus musculus, UniProt P23979).
T3 sequence (P23979 whole entry): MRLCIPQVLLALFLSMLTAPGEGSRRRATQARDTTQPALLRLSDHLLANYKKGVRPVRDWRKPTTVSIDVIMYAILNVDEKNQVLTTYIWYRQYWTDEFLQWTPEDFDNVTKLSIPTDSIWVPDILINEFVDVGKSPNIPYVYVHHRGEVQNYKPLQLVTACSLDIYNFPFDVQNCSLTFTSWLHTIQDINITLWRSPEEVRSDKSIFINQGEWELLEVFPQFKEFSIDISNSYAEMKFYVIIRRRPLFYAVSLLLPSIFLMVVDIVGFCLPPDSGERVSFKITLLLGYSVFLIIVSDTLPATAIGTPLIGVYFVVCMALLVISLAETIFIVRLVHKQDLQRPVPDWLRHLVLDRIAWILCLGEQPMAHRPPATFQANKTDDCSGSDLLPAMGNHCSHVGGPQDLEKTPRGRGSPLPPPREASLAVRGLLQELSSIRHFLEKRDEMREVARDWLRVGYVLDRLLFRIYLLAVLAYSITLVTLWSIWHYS
As to the kind of experiment: Displacement of [3H]LY278584 from mouse 5HT3 receptor expressed in HEK293 cells. Format: cell-based. The method, boiled down: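 Mouse 5-HT3A in HEK293 cell homogenate, 20 mM Tris-HCl pH 7.4 with 154 mM NaCl. [3H]LY278584 1 nM final; nonspecific binding with 10 μM ICS205-930; 60 min at 37 °C, then filtration onto PEI-soaked GF/B. Ki by Cheng-Prusoff; mean of three six-point curves in triplicate in one assay; tropisetron standard.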

Sequence of Neuronal acetylcholine receptor subunit alpha-7 (Rattus norvegicus) (Q05941 whole entry): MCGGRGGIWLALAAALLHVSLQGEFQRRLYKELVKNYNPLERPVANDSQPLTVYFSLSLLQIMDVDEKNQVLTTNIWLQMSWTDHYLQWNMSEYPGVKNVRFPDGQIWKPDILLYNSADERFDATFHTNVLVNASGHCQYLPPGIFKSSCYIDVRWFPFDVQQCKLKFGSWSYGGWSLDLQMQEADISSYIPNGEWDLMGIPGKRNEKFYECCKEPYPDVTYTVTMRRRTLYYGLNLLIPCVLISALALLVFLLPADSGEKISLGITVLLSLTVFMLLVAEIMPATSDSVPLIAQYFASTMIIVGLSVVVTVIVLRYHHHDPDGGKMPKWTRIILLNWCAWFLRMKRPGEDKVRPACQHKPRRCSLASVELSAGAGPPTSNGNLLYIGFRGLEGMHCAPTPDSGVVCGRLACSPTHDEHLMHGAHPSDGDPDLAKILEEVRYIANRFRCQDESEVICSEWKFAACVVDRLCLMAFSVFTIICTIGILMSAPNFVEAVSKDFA
Sequence of Neuronal acetylcholine receptor; alpha3/beta4 (P30926 whole entry): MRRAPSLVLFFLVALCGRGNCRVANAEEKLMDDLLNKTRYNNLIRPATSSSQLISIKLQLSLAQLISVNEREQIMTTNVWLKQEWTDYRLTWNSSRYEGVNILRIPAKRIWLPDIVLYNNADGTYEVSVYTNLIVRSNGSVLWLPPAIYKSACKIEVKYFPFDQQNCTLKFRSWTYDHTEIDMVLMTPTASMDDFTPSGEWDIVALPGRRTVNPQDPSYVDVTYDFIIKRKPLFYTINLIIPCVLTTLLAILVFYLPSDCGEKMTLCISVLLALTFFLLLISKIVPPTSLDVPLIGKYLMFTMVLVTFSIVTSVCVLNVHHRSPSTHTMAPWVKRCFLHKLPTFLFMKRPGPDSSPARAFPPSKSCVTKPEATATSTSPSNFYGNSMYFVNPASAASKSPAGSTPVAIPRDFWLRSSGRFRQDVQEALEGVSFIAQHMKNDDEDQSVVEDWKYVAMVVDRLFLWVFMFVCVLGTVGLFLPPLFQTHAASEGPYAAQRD
Sequence of Neuronal acetylcholine receptor; alpha3/beta4 (P32297 whole entry): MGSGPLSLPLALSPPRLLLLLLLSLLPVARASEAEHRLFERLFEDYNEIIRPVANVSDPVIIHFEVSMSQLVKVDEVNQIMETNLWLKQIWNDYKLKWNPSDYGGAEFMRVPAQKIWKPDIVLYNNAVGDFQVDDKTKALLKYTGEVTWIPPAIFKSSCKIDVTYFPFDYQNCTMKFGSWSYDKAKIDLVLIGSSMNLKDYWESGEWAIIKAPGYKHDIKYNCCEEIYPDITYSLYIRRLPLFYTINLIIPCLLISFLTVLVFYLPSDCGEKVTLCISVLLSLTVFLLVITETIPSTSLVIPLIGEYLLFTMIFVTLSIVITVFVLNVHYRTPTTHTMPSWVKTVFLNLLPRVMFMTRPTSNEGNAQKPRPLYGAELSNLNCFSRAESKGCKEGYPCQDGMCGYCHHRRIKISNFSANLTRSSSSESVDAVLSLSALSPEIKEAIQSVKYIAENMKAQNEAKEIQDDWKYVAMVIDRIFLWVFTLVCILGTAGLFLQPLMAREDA

In general, IC50 refers to the concentration that inhibits the measured activity by half. As a reminder, the bioavailability is the share of a dose that reaches the circulation, judged against a reference dose that is usually intravenous. For orientation: ED50 means the midpoint of the dose-response relation. A higher ED50 goes with a need for a large dose. In general, Ki refers to the dissociation constant of the complex between target and ligand, obtained from inhibition or displacement. The logD is the decadic logarithm of the distribution of all forms, ionised or not, between an organic phase and buffer at a given pH. A high value points to a more lipophilic compound. In general, solubility refers to the concentration that dissolves in the medium under given conditions. Low values mean a poorly soluble substance, high ones a readily soluble substance. As a reminder, the half-life is the time in which the quantity being followed falls by half. A low value points to rapid decline. In the case of `Cc1ccc2oc(N3CCN4CCC3CC4)nc2n1`, the IC50 in data set [1] was determined as 0.005 µM. For the same molecule, in data set [2], the Activity result is given as “Non-toxic”. Also, the Fu in data set [3] is recorded as 0.78%. In [4], this molecule returned a bioavailability of 73%. Moreover, in [5], the 50% effective dose (ED50) is 0.34 mg/kg. In addition, the values for the inhibition constant (Ki) in data set [6], in [11] and in data set [12] were 5.37 µM, 14 µM and 0.269 µM, respectively. In [7], the logD worked out at 0.36. For the same molecule, the result in [8] was Active. For the same molecule, the solubility in data set [9] is greater than 2400 µg/mL. Besides, in data set [10], the half-life was greater than 2 h.
